Several values for one entry are separate records, joined by “and”; a condition that tells them apart may be missing. Identical values can stand only once. Like-named read-outs stand apart in the source and are kept apart here.
Columns and labels:
[1] = large clinical trials, rare; cited from earlier work
[2] = assay type: in vivo, human (Chinese patients with type 2 diabetes); conditions: for AUC(0-inf) / AUC(0-t) / AUC / Tmax / Vd/F / half-life / k el / Cmax: human, plasma; for AUC(0-inf) / AUC(0-t) / AUC / Tmax / Vd/F / half-life / k el: oral; for AUC(0-inf): AUCinf; for AUC(0-inf) / AUC(0-t) / AUC / Vd/F / half-life / k el / %AUC_ex,ss / CLss/F / Cmin,ss / %AUC_ex / CL/F: mean (SD); for AUC(0-t): AUClast; for AUC: AUCtau; for Tmax: median (range); for Vd/F: Vz/F; for k el: λz; for Cmax: po
Procedure, shortened: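 Fasting oral tablets of 50, 100 or 200 mg were given once daily on days 1 and 3–9 (eight doses). Plasma was spun at 1700 ± 50 g, 4 °C, 10 min, acidified with 50% acetic acid (1:100) and stored ≤ –60 °C. Analysis was by validated LC-MS/MS (1.00–2000 ng/mL; LLOQ 1.00 ng/mL). Individual parameters and accumulation ratio came from noncompartmental analysis using actual sampling times.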

[3] = molecular target: T1, DPP-4 (Homo sapiens, UniProt P27487); assay: Inhibition of plasma DPP-4 activity after single and multiple doses of DBPR108; assay type: in vivo, human (Chinese patients with type 2 diabetes)
Procedure, shortened: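 Chinese adults with type 2 diabetes (HbA1c 7.0–9.5%, BMI 19–35 kg/m2), 10 per group. Oral tablets of 50, 100 or 200 mg were given fasting, once daily on days 1 and 3–9. Plasma was spun at 1300 ± 50 g, 2–8 °C, 10 min and stored ≤ –60 °C. DPP-4 activity was read on a microplate reader (LLOQ 21.23 μU/mL), with % inhibition taken from baseline.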

[4] = test system: active GLP-1; assay: Plasma active GLP-1 level after single and multiple doses of DBPR108; assay type: in vivo, human (Chinese patients with type 2 diabetes); conditions: for Emax,GLP-1 (active GLP-1): mean (SD)
Procedure, shortened: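 Patients with type 2 diabetes, 10 per group, received oral tablets of 50, 100 or 200 mg fasting, once daily on days 1 and 3–9. Plasma was spun at 1300 ± 50 g, 2–8 °C, 10 min and stored ≤ –60 °C. Active GLP-1 was measured by MSD V-PLEX kit (LLOQ 0.182 pM). Emax and time to Emax were taken per group, and correlation with exposure was checked.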

[5] = molecular target: T1, DPP-4; assay: PK-PD relationship between DPP-4 inhibition and DBPR108 exposure; assay type: in vivo, human (Chinese patients with type 2 diabetes)
Procedure, shortened: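 Each patient's plasma drug level (LC-MS/MS) was paired with plasma DPP-4 % inhibition, after one dose and after repeated once-daily oral dosing at 50–200 mg. Linear correlation with exposure was assessed, and inhibition versus concentration was fitted with an Emax model giving Emax and EC50. Only patients with evaluable PK and PD data were included.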

[6] = Safety assessment; assay type: in vivo, human (Chinese patients with type 2 diabetes)
Procedure, shortened: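 Treatment-emergent adverse events were recorded as a secondary outcome in all patients dosed at least once. Dosing was oral tablets of 50, 100 or 200 mg, fasting, once daily on days 1 and 3–9. Patients were grouped by the dose actually received.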

[7] = test system: DPP‐4; conditions: cited from earlier work
[8] = test system: DPP‐2; conditions: cited from earlier work
[9] = test system: DPP‐8; conditions: cited from earlier work
[10] = test system: DPP‐9; conditions: cited from earlier work
[11] = test system: fibroblast activation protein; conditions: cited from earlier work
[12] = test system: DPP-4 activity in the plasma; conditions: plasma of humans, rodents, dogs, and monkeys, range over species; cited from earlier work
[13] = test system: diet-induced obese mice; conditions: DBPR108 in combination with metformin; cited from earlier work
[14] = single dose of 100 mg, healthy subjects, cited from earlier work
[15] = test system: DPP-4; conditions: 168 h post single dose of 25 mg, healthy Japanese subjects; cited from earlier work
[16] = 50 mg, multiple doses 50 mg once daily
[17] = 100 mg, multiple doses 100 mg once daily
[18] = 200 mg, multiple doses 200 mg once daily
[19] = multiple doses 50 mg once daily
[20] = multiple doses 100 mg once daily
[21] = multiple doses 200 mg once daily
[22] = multiple doses, range over 50-200 mg groups
[23] = single dose and multiple doses, 50 mg to 200 mg, linear regression

T1 sequence (P27487 39-766): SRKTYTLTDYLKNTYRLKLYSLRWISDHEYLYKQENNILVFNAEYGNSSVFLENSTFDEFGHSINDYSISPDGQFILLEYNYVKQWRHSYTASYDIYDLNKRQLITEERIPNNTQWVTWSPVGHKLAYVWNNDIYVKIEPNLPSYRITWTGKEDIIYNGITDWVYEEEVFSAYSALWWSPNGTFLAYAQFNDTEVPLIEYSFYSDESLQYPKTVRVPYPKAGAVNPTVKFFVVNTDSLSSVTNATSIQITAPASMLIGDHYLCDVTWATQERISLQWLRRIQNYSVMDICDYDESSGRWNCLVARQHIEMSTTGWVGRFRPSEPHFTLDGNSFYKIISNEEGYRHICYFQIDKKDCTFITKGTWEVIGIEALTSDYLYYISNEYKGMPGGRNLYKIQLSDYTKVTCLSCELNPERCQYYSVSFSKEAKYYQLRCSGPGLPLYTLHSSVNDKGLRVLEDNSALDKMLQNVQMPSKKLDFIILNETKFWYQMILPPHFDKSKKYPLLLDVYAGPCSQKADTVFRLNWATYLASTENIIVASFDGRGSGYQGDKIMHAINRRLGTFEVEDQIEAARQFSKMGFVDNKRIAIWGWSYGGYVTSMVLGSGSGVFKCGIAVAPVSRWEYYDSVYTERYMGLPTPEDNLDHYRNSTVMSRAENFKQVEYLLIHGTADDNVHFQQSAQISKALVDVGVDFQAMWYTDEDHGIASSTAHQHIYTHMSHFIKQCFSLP

Cn1c(=O)cc(N2CCC[C@@H](N)C2)n(Cc2ccccc2C#N)c1=O [alogliptin]
Risk of pancreatitis [1]: increased risks of pancreatitis were observed

N[C@@H](CC(=O)N1CCn2c(nnc2C(F)(F)F)C1)Cc1cc(F)c(F)cc1F [sitagliptin]
Risk of pancreatitis [1]: increased risks of pancreatitis were observed

CC(C)(CC(=O)N1CCCC1)NCC(=O)N1C[C@@H](F)C[C@H]1C#N [DBPR108, (2S,4S)-1-[2-(1,1-dimethyl-3-oxo-3-pyrrolidin-1-yl-propylamino)acetyl]-4-fluoro-pyrrolidine-2-carbonitrile]
Dose proportionality of exposure (power model) ([2]; 50 mg to 200 mg, single dose and multiple doses): increased dose proportionally | Steady state achieved on ([2]; dosing on days 1 and 3-9): 7 days | AUC(0-inf) ([2]; 50 mg, single dose 50 mg): 792 ng·h/mL | AUC(0-t) ([2]; 50 mg, single dose 50 mg): 780 ng·h/mL | AUC ([2]; 50 mg, single dose 50 mg): 770 ng·h/mL | Tmax ([2]; 50 mg, single dose 50 mg): 1.5 h | Vd/F [2, 16]: 806 L | Vd/F ([2]; 50 mg, single dose 50 mg): 479 L | half-life ([2]; 50 mg, t½, single dose 50 mg): 5 h | half-life ([2]; 50 mg, t½,ss, multiple doses 50 mg once daily): 8 h | k el [2, 16]: 3.56e-05 s⁻¹ | k el ([2]; 50 mg, single dose 50 mg): 5e-05 s⁻¹ | AUC(0-inf) ([2]; 100 mg, single dose 100 mg): 1530 ng·h/mL | AUC(0-t) ([2]; 100 mg, single dose 100 mg): 1500 ng·h/mL | AUC ([2]; 100 mg, single dose 100 mg): 1450 ng·h/mL | Tmax ([2]; 100 mg, single dose 100 mg): 4.5 h | Vd/F [2, 17]: 896 L | Vd/F ([2]; 100 mg, single dose 100 mg): 1010 L | half-life ([2]; 100 mg, t½, single dose 100 mg): 9.6 h | half-life ([2]; 100 mg, t½,ss, multiple doses 100 mg once daily): 7.4 h | k el [2, 17]: 4.03e-05 s⁻¹ | k el ([2]; 100 mg, single dose 100 mg): 3.61e-05 s⁻¹ | AUC(0-inf) ([2]; 200 mg, single dose 200 mg): 3400 ng·h/mL | AUC(0-t) ([2]; 200 mg, single dose 200 mg): 3280 ng·h/mL | AUC ([2]; 200 mg, single dose 200 mg): 3120 ng·h/mL | Tmax ([2]; 200 mg, single dose 200 mg): 4.5 h | Vd/F [2, 18]: 894 L | Vd/F ([2]; 200 mg, single dose 200 mg): 1070 L | half-life ([2]; 200 mg, t½, single dose 200 mg): 12.3 h | half-life ([2]; 200 mg, t½,ss, multiple doses 200 mg once daily): 10.2 h | k el [2, 18]: 2.69e-05 s⁻¹ | k el ([2]; 200 mg, single dose 200 mg): 2.78e-05 s⁻¹ | Cmax ([2]; 50 mg): 151 ng/mL | Cmax ([2]; 100 mg): 239 ng/mL | Cmax ([2]; 200 mg): 474 ng/mL | %AUC_ex,ss [2, 19]: 4.48 (4.09) % | CLss/F [2, 19]: 76.0 (23.3) L/h | Cmin,ss [2, 19]: 3.2 (1.6) ng/mL | %AUC_ex,ss [2, 20]: 2.33 (3.04) % | CLss/F [2, 20]: 76.4 (22.3) L/h | Cmin,ss [2, 20]: 5.6 (2.9) ng/mL | %AUC_ex,ss [2, 21]: 3.17 (3.44) % | CLss/F [2, 21]: 64.6 (16.7) L/h | Cmin,ss [2, 21]: 18.3 (16.8) ng/mL | Accumulation ratio (Rac) ([2]; multiple doses, range over the 50-, 100-, 200-mg groups): 0.85 to 1.3 and 0.85–1.3 | Steady state reached after ([2]; once-daily dosing, 50-200 mg): four | %AUC_ex ([2]; single dose 50 mg): 1.5 (0.9) % | CL/F ([2]; single dose 50 mg): 66.6 (16.5) L/h | %AUC_ex ([2]; single dose 100 mg): 2.3 (1.4) % | CL/F ([2]; single dose 100 mg): 72.9 (26.2) L/h | %AUC_ex ([2]; single dose 200 mg): 3.2 (3.2) % | CL/F ([2]; single dose 200 mg): 63.3 (17.0) L/h | maximum inhibitory efficacy of DPP-4 [3, 22]: 62.1 to 89.4% | time to Emax,DPP-4 [3, 22]: 3 to 4 h | median time to Emax of DPP-4 ([3]; single dose 50 mg): 2 h | median time to Emax of DPP-4 ([3]; single dose 100 mg): 4 h | median time to Emax of DPP-4 ([3]; single dose 200 mg): 6 h | Active GLP-1 levels after administration ([4]; after DBPR108 administration, 50-200 mg): increased | Emax,GLP-1 (active GLP-1) [4, 19]: 5.7 (2.2) pM | Emax,GLP-1 (active GLP-1) [4, 20]: 6.6 (2.3) pM | Emax,GLP-1 (active GLP-1) [4, 21]: 5.8 (3.2) pM | median time to Emax,GLP-1 [4, 22]: 6 to 7 h | median time to Emax,GLP-1 ([4]; single dose 50 mg): 8 h | Emax,GLP-1 (active GLP-1) ([4]; single dose 50 mg): 4.5 (1.6) pM | median time to Emax,GLP-1 ([4]; single dose 100 mg): 12 h | Emax,GLP-1 (active GLP-1) ([4]; single dose 100 mg): 4.8 (1.4) pM | median time to Emax,GLP-1 ([4]; single dose 200 mg): 12 h | Emax,GLP-1 (active GLP-1) ([4]; single dose 200 mg): 5.5 (2.1) pM | Correlation between changes in plasma active GLP-1 and DBPR108 exposure [4, 23]: no linear correlation was noted | EC50 ([5]; EC50 (Emax model), after a single administration, DPP-4 inhibition versus plasma concentration): 323 nM | Emax,DPP-4 (Emax model) ([5]; after multiple doses, DPP-4 inhibition versus plasma concentration): 106.19% | Emax ([5]; read-out: Emax,DPP-4 (Emax model), after a single administration, DPP-4 inhibition versus plasma concentration): 120% | Emax ([5]; read-out: Emax,DPP-4 (Emax model), after multiple doses, DPP-4 inhibition versus plasma concentration): 106% | Correlation between DPP-4 inhibition and DBPR108 exposure [5, 23]: linear correlation was observed | Tolerability ([6]; 50-200 mg once daily, eight doses): well tolerated | Cardiovascular adverse events ([6]; all 30 patients): no cardiovascular adverse events were observed | Severe TEAEs, serious TEAEs, TEAEs leading to treatment interruption or discontinuation ([6]; all 30 patients): No severe TEAEs, serious TEAEs, or TEAEs leading to treatment interruption or discontinuation occurred | TEAE white blood cell count increase, n [%] ([6]; all 30 patients): 1 [3.3%] | Patients with treatment-emergent adverse events (TEAEs) ([6]; all 30 patients, 50-200 mg): 20% | IC50 [7]: 15 nM | IC50 [8]: > 50 nM | IC50 [9]: > 50 nM | IC50 [10]: > 50 nM | IC50 [11]: > 50 nM | IC50 [12]: 4.1 to 20.4 nM | Glucose tolerability [13]: improved glucose tolerability | Cmax ([14]; mean (SD)): 218.8 (101.8) ng/mL | t½ ([14]; mean (SD)): 8.2 (8.6) h | Tmax ([14]; median (range)): 4.48 (range 1–6) h

CS(=O)(=O)n1cc2c(n1)CN([C@H]1CO[C@H](c3cc(F)ccc3F)[C@@H](N)C1)C2 [omarigliptin]
Emax,DPP-4 [15]: 86.0%
